{"source": "ChEMBL document CHEMBL3616437", "about": "“Thiazole compounds with activity against Cryptococcus gattii and Cryptococcus neoformans in vitro” (Eur J Med Chem, 2015)", "key": {"[1]": {"system": "Cryptococcus gattii species complex", "assay": "Antifungal activity against Cryptococcus gattii 547/OTTI-97-PI-10 after 48 to 72 hrs by broth microdilution method", "format": "functional, Cryptococcus bacillisporus", "how_it_was_run": "(§1)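 CLSI M27-A3 broth microdilution in RPMI with L-glutamine, buffered to pH 7.0 with 0.165 M MOPS. Colonies grown twice on SDA, 48 h at 35°C. Inoculum set to 70% transmittance at 530 nm, then diluted to 1-5 x10^3 cells/mL. Test agents dissolved in DMSO, serially diluted, tested at 0.1 to 62.5 µM. Plates held at 35°C for 48-72 h. MIC is the lowest concentration giving an optically clear well, read visually against drug-free growth controls.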"}, "Cryptococcus neoformans [2]": {"system": "Cryptococcus neoformans", "assay": "Antifungal activity against Cryptococcus neoformans ATCC 24067 after 48 to 72 hrs by broth microdilution method", "format": "functional", "how_it_was_run": "(§2)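 CLSI M27-A3 broth microdilution. Isolates subcultured twice on SDA, 48 h at 35°C. Saline suspension adjusted to 70% transmittance at 530 nm, then diluted to 1-5 x10^3 cells/mL in RPMI with L-glutamine, 0.165 M MOPS, pH 7.0. Compounds in DMSO, tested at […]. 35°C for 48-72 h. MIC read visually as the lowest concentration giving an optically clear well.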"}, "Cryptococcus neoformans [3]": {"system": "Cryptococcus neoformans", "assay": "Antifungal activity against Cryptococcus neoformans 5396 after 48 to 72 hrs by broth microdilution method", "format": "functional", "how_it_was_run": "as §2"}, "[4]": {"assay": "Selectivity index, ratio of IC50 for African green monkey Vero cells to MIC for Cryptococcus neoformans ATCC 24067", "format": "toxicity, cell-based"}, "[5]": {"system": "Cryptococcus gattii species complex", "assay": "Antifungal activity against Cryptococcus gattii 23/10993 after 48 to 72 hrs by broth microdilution method", "format": "functional, Cryptococcus bacillisporus", "how_it_was_run": "as §1"}, "Cryptococcus neoformans [6]": {"system": "Cryptococcus neoformans", "assay": "Antifungal activity against Cryptococcus neoformans F10 after 48 to 72 hrs by broth microdilution method", "format": "functional", "how_it_was_run": "as §2"}, "Cryptococcus neoformans [7]": {"system": "Cryptococcus neoformans", "assay": "Antifungal activity against Cryptococcus neoformans ATCC 28957 after 48 to 72 hrs by broth microdilution method", "format": "functional", "how_it_was_run": "as §2"}, "[8]": {"assay": "Cytotoxicity against C57BL/6 mouse peritoneal macrophages assessed as cell viability measured after 48 hrs by MTT assay", "format": "cell-based", "settings": "C57BL/6, Peritoneal macrophage cell", "how_it_was_run": "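Thioglycollate-elicited peritoneal macrophages from male C57BL/6 mice, 6–8 weeks old, in RPMI with 10% FBS. Seeded 1 x 10^5 cells/well, pre-incubated 24 h at 37°C. Exposed 48 h at 37°C, 5% CO2, to eight nonserial dilutions from 100 to 0.0128 µM, with 0.5% DMSO control. MTT read-out, % inhibition versus DMSO control. IC50 reported as median with 95% CI. Triplicate, two independent experiments.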"}, "[9]": {"system": "Cryptococcus gattii species complex", "assay": "Antifungal activity against Cryptococcus gattii L27/01 after 48 to 72 hrs by broth microdilution method", "format": "functional, Cryptococcus bacillisporus", "how_it_was_run": "as §1"}, "Cryptococcus neoformans [10]": {"system": "Cryptococcus neoformans", "assay": "Antifungal activity against Cryptococcus neoformans WP after 48 to 72 hrs by broth microdilution method", "format": "functional", "how_it_was_run": "as §2"}, "Cryptococcus neoformans [11]": {"system": "Cryptococcus neoformans", "assay": "Antifungal activity against Cryptococcus neoformans LMM820 after 48 to 72 hrs by broth microdilution method", "format": "functional", "how_it_was_run": "as §2"}, "Cryptococcus neoformans [12]": {"system": "Cryptococcus neoformans", "assay": "Antifungal activity against Cryptococcus neoformans VM-MCMMPI after 48 to 72 hrs by broth microdilution method", "format": "functional", "how_it_was_run": "as §2"}, "Vero": {"system": "Vero", "assay": "Cytotoxicity against African green monkey Vero cells assessed as cell viability measured after 48 hrs by MTT assay", "format": "cell-based", "settings": "Chlorocebus sabaeus", "how_it_was_run": "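VERO cells in D-MEM with 5% FBS, used up to 20 passages. Seeded 1 x 10^4 cells/well, pre-incubated 24 h at 37°C. Exposed 48 h at 37°C, 5% CO2, to eight nonserial dilutions from 100 to 0.0128 µM, with 0.5% DMSO control. MTT reduction read-out, corrected for background and blank. IC50 reported as median with 95% CI. Triplicate, two independent experiments.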"}, "[13]": {"system": "Cryptococcus gattii species complex", "assay": "Antifungal activity against Cryptococcus gattii LMM818 after 48 to 72 hrs by broth microdilution method", "format": "functional, Cryptococcus bacillisporus", "how_it_was_run": "as §1"}, "[14]": {"assay": "Selectivity index, ratio of IC50 for C57BL/6 mouse peritoneal macrophages to MIC for Cryptococcus neoformans ATCC 24067", "how_it_was_run": "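SI = IC50/MIC. Thioglycollate-elicited peritoneal macrophages from C57BL/6 mice are seeded at 1 x 10^5/well. They are exposed for 48 h at 37°C to eight concentrations from 100 to 0.0128 µM. Viability read by MTT versus 0.5% DMSO control, triplicate in two experiments.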"}, "[15]": {"system": "Cryptococcus gattii species complex", "assay": "Antifungal activity against Cryptococcus gattii 135L/03 after 48 to 72 hrs by broth microdilution method", "format": "functional, Cryptococcus bacillisporus", "how_it_was_run": "as §1"}, "Cryptococcus neoformans [16]": {"system": "Cryptococcus neoformans", "assay": "Antifungal activity against Cryptococcus neoformans 28JF after 48 to 72 hrs by broth microdilution method", "format": "functional", "how_it_was_run": "as §2"}, "[17]": {"system": "Cryptococcus gattii species complex", "assay": "Ratio of compound MIC for Cryptococcus gattii L28/02 in presence of fluconazole to compound MIC for Cryptococcus gattii L28/02 in absence of fluconazole by checkerboard microtiter test", "format": "functional, Cryptococcus bacillisporus", "how_it_was_run": "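Checkerboard microdilution: eight two-fold dilutions of test compound (0.11 to 15.6 µM) crossed with amphotericin B (0.025 to 3.9 µM, in DMSO) or fluconazole (0.48 to 62.5 µM, in water). Inoculum per CLSI M27-A3 in RPMI-MOPS pH 7.0, 1-5 x10^3 cells/mL. Growth 48 to 72 h. Effective MIC is the combination concentration giving complete inhibition. FICs derived from MICs in combination versus alone.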"}, "[18]": {"system": "Cryptococcus gattii species complex", "assay": "Antifungal activity against Cryptococcus gattii 196L/03 after 48 to 72 hrs by broth microdilution method", "format": "functional, Cryptococcus bacillisporus", "how_it_was_run": "as §1"}, "Cryptococcus neoformans [19]": {"system": "Cryptococcus neoformans", "assay": "Antifungal activity against Cryptococcus neoformans 96806 after 48 to 72 hrs by broth microdilution method", "format": "functional", "how_it_was_run": "as §2"}, "[20]": {"system": "Cryptococcus gattii species complex", "assay": "Antifungal activity against Cryptococcus gattii L28/02 after 48 to 72 hrs by broth microdilution method", "format": "functional, Cryptococcus bacillisporus", "how_it_was_run": "as §1"}, "[21]": {"system": "Cryptococcus gattii species complex", "assay": "Antifungal activity against Cryptococcus gattii L24/01 after 48 to 72 hrs by broth microdilution method", "format": "functional, Cryptococcus bacillisporus", "how_it_was_run": "as §1"}, "[22]": {"system": "Cryptococcus gattii species complex", "assay": "Antifungal activity against Cryptococcus gattii ICB181 after 48 to 72 hrs by broth microdilution method", "format": "functional, Cryptococcus bacillisporus", "how_it_was_run": "as §1"}, "Cryptococcus neoformans [23]": {"system": "Cryptococcus neoformans", "assay": "Antifungal activity against Cryptococcus neoformans 27JF after 48 to 72 hrs by broth microdilution method", "format": "functional", "how_it_was_run": "as §2"}, "[24]": {"system": "Cryptococcus gattii species complex", "assay": "Antifungal activity against Cryptococcus gattii 1913ER after 48 to 72 hrs by broth microdilution method", "format": "functional, Cryptococcus bacillisporus", "how_it_was_run": "as §1"}, "[25]": {"system": "Cryptococcus bacillisporus", "assay": "Antifungal activity against Cryptococcus gattii ATCC 32608 after 48 to 72 hrs by broth microdilution method", "format": "functional", "how_it_was_run": "as §1"}, "Cryptococcus neoformans [26]": {"system": "Cryptococcus neoformans", "assay": "Antifungal activity against Cryptococcus neoformans CN31 after 48 to 72 hrs by broth microdilution method", "format": "functional", "how_it_was_run": "as §2"}, "Cryptococcus neoformans [27]": {"system": "Cryptococcus neoformans", "assay": "Antifungal activity against Cryptococcus neoformans ATCC 62066 after 48 to 72 hrs by broth microdilution method", "format": "functional"}}, "data": [{"molecule": "COc1ccc(-c2csc(N/N=C(\\C)CCO)n2)cc1", "values": [{"measurement": "MFC", "setting": "[1]", "value": 3.9, "unit": "µM"}, {"measurement": "MIC", "setting": "[1]", "value": 1.7, "unit": "µM"}, {"measurement": "MIC", "setting": "Cryptococcus neoformans [2]", "value": 0.45, "unit": "µM"}, {"measurement": "MFC", "setting": "Cryptococcus neoformans [3]", "value": 3.9, "unit": "µM"}, {"measurement": "MIC", "setting": "Cryptococcus neoformans [3]", "value": 0.5, "unit": "µM"}, {"measurement": "selectivity ratio", "setting": "[4]", "value": 111}, {"measurement": "MFC", "setting": "[5]", "value": 3.9, "unit": "µM"}, {"measurement": "MIC", "setting": "[5]", "value": 1.4, "unit": "µM"}, {"measurement": "MFC", "setting": "Cryptococcus neoformans [6]", "value": 3.9, "unit": "µM"}, {"measurement": "MIC", "setting": "Cryptococcus neoformans [6]", "value": 0.7, "unit": "µM"}, {"measurement": "MFC", "setting": "Cryptococcus neoformans [7]", "value": 3.9, "unit": "µM"}, {"measurement": "MIC", "setting": "Cryptococcus neoformans [7]", "value": 0.6, "unit": "µM"}, {"measurement": "IC50", "setting": "[8]", "value": "> 100", "unit": "µM"}, {"measurement": "MFC", "setting": "[9]", "value": 1.9, "unit": "µM"}, {"measurement": "MIC", "setting": "[9]", "value": 0.8, "unit": "µM"}, {"measurement": "MFC", "setting": "Cryptococcus neoformans [10]", "value": 3.9, "unit": "µM"}, {"measurement": "MIC", "setting": "Cryptococcus neoformans [10]", "value": 0.9, "unit": "µM"}, {"measurement": "MFC", "setting": "Cryptococcus neoformans [11]", "value": 3.9, "unit": "µM"}, {"measurement": "MIC", "setting": "Cryptococcus neoformans [11]", "value": 0.5, "unit": "µM"}, {"measurement": "MFC", "setting": "Cryptococcus neoformans [12]", "value": 3.9, "unit": "µM"}, {"measurement": "MIC", "setting": "Cryptococcus neoformans [12]", "value": 0.5, "unit": "µM"}, {"measurement": "IC50", "setting": "Vero", "value": "> 100", "unit": "µM"}, {"measurement": "MFC", "setting": "[13]", "value": 3.9, "unit": "µM"}, {"measurement": "MIC", "setting": "[13]", "value": 1.4, "unit": "µM"}, {"measurement": "Ratio", "setting": "[14]", "value": 222}, {"measurement": "MFC", "setting": "[15]", "value": 3.9, "unit": "µM"}, {"measurement": "MIC", "setting": "[15]", "value": 0.9, "unit": "µM"}, {"measurement": "MFC", "setting": "Cryptococcus neoformans [16]", "value": 3.9, "unit": "µM"}, {"measurement": "MIC", "setting": "Cryptococcus neoformans [16]", "value": 0.6, "unit": "µM"}, {"measurement": "fractional inhibitory concentration index (FICI)", "setting": "[17]", "value": 1.01}, {"measurement": "MFC", "setting": "[18]", "value": 3.9, "unit": "µM"}, {"measurement": "MIC", "setting": "[18]", "value": 1.4, "unit": "µM"}, {"measurement": "MFC", "setting": "Cryptococcus neoformans [19]", "value": 3.9, "unit": "µM"}, {"measurement": "MIC", "setting": "Cryptococcus neoformans [19]", "value": 0.9, "unit": "µM"}, {"measurement": "MFC", "setting": "[20]", "value": 3.9, "unit": "µM"}, {"measurement": "MIC", "setting": "[20]", "value": 1.4, "unit": "µM"}, {"measurement": "MFC", "setting": "[21]", "value": 3.9, "unit": "µM"}, {"measurement": "MIC", "setting": "[21]", "value": 1.4, "unit": "µM"}, {"measurement": "MFC", "setting": "[22]", "value": 1.9, "unit": "µM"}, {"measurement": "MIC", "setting": "[22]", "value": 0.7, "unit": "µM"}, {"measurement": "MFC", "setting": "Cryptococcus neoformans [23]", "value": 7.8, "unit": "µM"}, {"measurement": "MIC", "setting": "Cryptococcus neoformans [23]", "value": 1.2, "unit": "µM"}, {"measurement": "MFC", "setting": "[24]", "value": 1.9, "unit": "µM"}, {"measurement": "MIC", "setting": "[24]", "value": 0.9, "unit": "µM"}, {"measurement": "MFC", "setting": "[25]", "value": 3.9, "unit": "µM"}, {"measurement": "MIC", "setting": "[25]", "value": 1.4, "unit": "µM"}, {"measurement": "MFC", "setting": "Cryptococcus neoformans [26]", "value": 7.8, "unit": "µM"}, {"measurement": "MIC", "setting": "Cryptococcus neoformans [26]", "value": 0.5, "unit": "µM"}, {"measurement": "MFC", "setting": "Cryptococcus neoformans [27]", "value": 15.6, "unit": "µM"}, {"measurement": "MIC", "setting": "Cryptococcus neoformans [27]", "value": 0.6, "unit": "µM"}]}]}
